Experimental data taken from ChEMBL document CHEMBL5154713, “Illuminating a Dark Kinase: Structure-Guided Design, Synthesis, and Evaluation of a Potent Nek1 Inhibitor and Its Effects on the Embryonic Zebrafish Pronephros” (J Med Chem, 2022).

What was measured:
[1] = target: Serine-protein kinase ATM (Homo sapiens) (UniProt Q13315); assay: Inhibition of human full length recombinant ATM assessed as residual activity at 1 uM using GST-cMyc-p53 as substrate incubated for 40 mins in presence of ATP by HTRF assay relative to control
[2] = target: Serine/threonine-protein kinase Nek11 (Homo sapiens) (UniProt Q8NG66); assay: Inhibition of human full length recombinant NEK11 assessed as residual activity at 1 uM using myelin basic protein as substrate incubated for 40 mins in presence of [gamma 33P]-ATP by radiometric scintillation counting assay relative to control
Summary of the method: (§1)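 Commercial radiometric panel of 50 kinases. Each recombinant human kinase was tested at a single compound concentration of 1 μM. ATP was set within 15 μM of the apparent Km for ATP for each kinase. Residual activity is relative to control and is the mean of two independent experiments.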

[3] = Permeability across apical to basolateral side in human Caco-2 cells at pH 6.5 to 7.4 by HPLC-MS/MS analysis; format: ADME, cell-based; conditions: Caco-2, pH 6.5, read-out: permeability
Summary of the method: (§2)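 Commercial Caco-2 assay, apical-to-basolateral direction at pH 6.5/7.4. Permeability and percent recovery taken from HPLC-MS/MS peak area response. Propranolol, labetalol, colchicine and ranitidine run in parallel as references.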

Homo sapiens [4] = species on record: Homo sapiens; assay: Inhibition of recombinant full length human CK2alpha2 assessed as residual activity at 1 uM using RRRDDDSDDD as substrate incubated 40 mins in presence of [gamma-33ATP] by scintillation counting based radiometry assay relative to control; summary of the method: as §1
[5] = target: Tyrosine-protein kinase ABL1 (Homo sapiens) (UniProt P00519); assay: Inhibition of human recombinant ABL (27 to end residues) assessed as residual activity at 1 uM using EAIYAAPFAKKK as substrate incubated for 40 mins in presence of [gamma33P-ATP] by radiometric scintillation counting analysis; summary of the method: as §1
[6] = target: Interleukin-1 receptor-associated kinase 4 (Homo sapiens) (UniProt Q9NWZ3); assay: Inhibition of human full length IRAK4 assessed as residual activity at 1 uM using myelin basic protein as substrate incubated for 40 mins in presence of [gamma 33P]-ATP by radiometric scintillation counting assay relative to control; summary of the method: as §1
[7] = Permeability across apical to basolateral side in human Caco-2 cells assessed as drug recovery at pH 6.5 to 7.4 by HPLC-MS/MS analysis; format: ADME, cell-based; conditions: Caco-2, pH 6.5, read-out: Drug recovery; summary of the method: as §2
[8] = target: Phosphatidylinositol 4,5-bisphosphate 3-kinase catalytic subunit beta isoform (Homo sapiens) (UniProt P42338); assay: Inhibition of human full length recombinant PI3Kbeta assessed as residual activity using phosphatidylinositol 4,5-bisphosphate as substrate at 1 uM incubated for 40 mins in presence of ATP by HTRF assay relative to control
[9] = target: Inhibitor of nuclear factor kappa-B kinase subunit alpha (Homo sapiens) (UniProt O15111); assay: Inhibition of human full length recombinant IKKalpha assessed as residual activity at 1 uM using peptide as substrate incubated for 40 mins in presence of [gamma 33P]-ATP by radiometric scintillation counting assay relative to control; summary of the method: as §1
[10] = Toxicity in wild-type Zebrafish embryos assessed as lethality at 30 uM measured after 72 hrs; design: species or system Danio rerio; conditions: in vivo
Summary of the method: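 Wild-type zebrafish embryos with intact chorions were selected at 4 hpf, 15 per group, in E3 medium. At 6 hpf a 10× dilution of a DMSO stock was added to give final concentrations of 0.05–30 μM. Survival was scored every 24 h by heartbeat over 120 h. The 30 μM group was run in 5 replicates and the others at least in triplicate.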

[11] = target: Serine/threonine-protein kinase PLK3 (Homo sapiens) (UniProt Q9H4B4); assay: Inhibition of recombinant human Plk3 (19 to 301 residues) assessed as residual activity at 1 uM using casein as substrate measured after 40 mins in presence of [gamma33P]ATP by radiometric scintillation counting method relative to control; summary of the method: as §1
Homo sapiens [12] = species on record: Homo sapiens; assay: Inhibition of human full length recombinant CDK2/cyclinE assessed as residual activity at 1 uM using histone H1 as substrate incubated for 40 mins in presence of [gamma 33P]-ATP by radiometric scintillation counting assay relative to control; summary of the method: as §1
Homo sapiens [13] = species on record: Homo sapiens; assay: Inhibition of human full length recombinant CDK1/CyclinB assessed as residual activity at 1 uM using histone H1 as substrate incubated for 40 mins in presence of [gamma 33P]-ATP by radiometric scintillation counting assay relative to control; summary of the method: as §1
[14] = target: Platelet-derived growth factor receptor beta (Homo sapiens) (UniProt P09619); assay: Inhibition of human PDGFRbeta (557 to end residues) assessed as residual activity at 1 uM using poly(Glu, Tyr) 4:1 as substrate measured after 40 mins in presence of [gamma33P]ATP by scintillation counting method relative to control; summary of the method: as §1
[15] = target: Serine/threonine-protein kinase tousled-like 1 (Homo sapiens) (UniProt Q9UKI8); assay: Inhibition of human full length recombinant TLK1 assessed as residual activity at 1 uM using casein as substrate incubated for 40 mins in presence of [gamma 33P]-ATP by radiometric scintillation counting assay relative to control; summary of the method: as §1
[16] = target: Serine/threonine-protein kinase pim-1 (Homo sapiens) (UniProt P11309); assay: Inhibition of human full length recombinant Pim1 assessed as residual activity at 1 uM using KKRNRTLTV as substrate incubated for 40 mins in presence of [gamma 33P]-ATP by radiometric scintillation counting assay relative to control; summary of the method: as §1
[17] = target: Serine/threonine-protein kinase Nek6 (Homo sapiens) (UniProt Q9HC98); assay: Inhibition of human NEK6 (2 to end residues) assessed as residual activity at 1 uM using FLAKSFGSPNRAYKK as substrate incubated for 40 mins in presence of [gamma 33P]-ATP by radiometric scintillation counting assay relative to control; summary of the method: as §1
Sequence of Serine/threonine-protein kinase Nek6 (Homo sapiens) (Q9HC98 whole entry): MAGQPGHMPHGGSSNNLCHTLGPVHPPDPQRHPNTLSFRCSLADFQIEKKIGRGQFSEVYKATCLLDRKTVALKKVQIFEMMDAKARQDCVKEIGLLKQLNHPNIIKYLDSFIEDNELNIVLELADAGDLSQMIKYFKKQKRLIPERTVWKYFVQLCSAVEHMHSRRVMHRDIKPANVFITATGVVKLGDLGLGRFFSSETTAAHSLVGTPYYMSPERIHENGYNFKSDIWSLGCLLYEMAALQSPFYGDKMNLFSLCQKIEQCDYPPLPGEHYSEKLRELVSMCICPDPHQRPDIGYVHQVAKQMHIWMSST

Sequence of Interleukin-1 receptor-associated kinase 4 (Homo sapiens) (Q9NWZ3 whole entry): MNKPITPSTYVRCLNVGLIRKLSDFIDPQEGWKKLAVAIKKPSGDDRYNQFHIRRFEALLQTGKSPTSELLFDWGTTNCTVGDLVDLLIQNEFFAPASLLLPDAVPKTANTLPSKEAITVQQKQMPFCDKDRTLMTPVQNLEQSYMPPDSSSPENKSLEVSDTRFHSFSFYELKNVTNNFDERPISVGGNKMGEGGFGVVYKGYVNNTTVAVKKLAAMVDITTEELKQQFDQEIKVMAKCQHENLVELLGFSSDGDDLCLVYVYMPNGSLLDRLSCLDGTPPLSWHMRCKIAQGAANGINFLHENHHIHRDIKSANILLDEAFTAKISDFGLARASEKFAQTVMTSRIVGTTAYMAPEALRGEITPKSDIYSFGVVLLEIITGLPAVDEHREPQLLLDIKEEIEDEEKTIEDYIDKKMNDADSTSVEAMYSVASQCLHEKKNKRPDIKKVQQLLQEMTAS
Sequence of Inhibitor of nuclear factor kappa-B kinase subunit alpha (Homo sapiens) (O15111 whole entry): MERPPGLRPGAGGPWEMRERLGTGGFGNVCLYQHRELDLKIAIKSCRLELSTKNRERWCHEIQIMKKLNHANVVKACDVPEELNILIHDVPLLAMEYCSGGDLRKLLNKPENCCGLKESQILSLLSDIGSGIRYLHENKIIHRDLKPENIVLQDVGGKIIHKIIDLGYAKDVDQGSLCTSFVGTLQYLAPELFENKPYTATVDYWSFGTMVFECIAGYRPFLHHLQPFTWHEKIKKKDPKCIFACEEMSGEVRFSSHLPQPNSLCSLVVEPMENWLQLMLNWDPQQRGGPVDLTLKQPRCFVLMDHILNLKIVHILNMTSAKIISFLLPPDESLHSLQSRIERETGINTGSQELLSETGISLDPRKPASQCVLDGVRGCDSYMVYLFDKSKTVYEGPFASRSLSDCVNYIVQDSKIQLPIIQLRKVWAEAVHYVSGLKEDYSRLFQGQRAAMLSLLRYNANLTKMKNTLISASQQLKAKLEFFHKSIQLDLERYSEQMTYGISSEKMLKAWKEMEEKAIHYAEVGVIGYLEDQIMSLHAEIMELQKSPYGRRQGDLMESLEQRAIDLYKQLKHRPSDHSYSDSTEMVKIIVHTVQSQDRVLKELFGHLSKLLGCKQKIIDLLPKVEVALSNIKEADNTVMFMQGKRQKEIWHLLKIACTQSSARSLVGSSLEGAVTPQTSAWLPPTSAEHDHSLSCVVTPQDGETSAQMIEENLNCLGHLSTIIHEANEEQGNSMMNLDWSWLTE
Sequence of Serine/threonine-protein kinase tousled-like 1 (Homo sapiens) (Q9UKI8 whole entry): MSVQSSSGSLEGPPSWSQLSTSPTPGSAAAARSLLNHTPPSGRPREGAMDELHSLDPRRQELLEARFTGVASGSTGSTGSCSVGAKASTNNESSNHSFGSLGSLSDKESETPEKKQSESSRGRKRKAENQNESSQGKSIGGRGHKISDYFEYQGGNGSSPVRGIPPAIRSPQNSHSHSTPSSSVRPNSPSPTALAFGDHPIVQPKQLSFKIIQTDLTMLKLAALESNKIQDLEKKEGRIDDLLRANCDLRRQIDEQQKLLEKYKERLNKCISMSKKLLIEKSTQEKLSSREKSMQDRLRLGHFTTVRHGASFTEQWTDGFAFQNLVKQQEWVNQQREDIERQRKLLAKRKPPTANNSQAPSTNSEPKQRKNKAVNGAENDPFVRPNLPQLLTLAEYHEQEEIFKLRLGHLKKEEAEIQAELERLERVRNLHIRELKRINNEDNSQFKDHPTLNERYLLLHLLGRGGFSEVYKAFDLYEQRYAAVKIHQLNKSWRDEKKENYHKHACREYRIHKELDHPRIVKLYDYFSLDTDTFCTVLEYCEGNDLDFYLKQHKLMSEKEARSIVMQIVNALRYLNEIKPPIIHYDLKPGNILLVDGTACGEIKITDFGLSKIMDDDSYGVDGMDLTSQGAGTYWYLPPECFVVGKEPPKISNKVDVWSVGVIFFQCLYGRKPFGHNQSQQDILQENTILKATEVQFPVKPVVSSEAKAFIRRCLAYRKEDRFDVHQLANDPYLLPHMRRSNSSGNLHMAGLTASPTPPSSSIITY
Sequence of Serine/threonine-protein kinase PLK3 (Homo sapiens) (Q9H4B4 whole entry, looked up, the tested form may be a part): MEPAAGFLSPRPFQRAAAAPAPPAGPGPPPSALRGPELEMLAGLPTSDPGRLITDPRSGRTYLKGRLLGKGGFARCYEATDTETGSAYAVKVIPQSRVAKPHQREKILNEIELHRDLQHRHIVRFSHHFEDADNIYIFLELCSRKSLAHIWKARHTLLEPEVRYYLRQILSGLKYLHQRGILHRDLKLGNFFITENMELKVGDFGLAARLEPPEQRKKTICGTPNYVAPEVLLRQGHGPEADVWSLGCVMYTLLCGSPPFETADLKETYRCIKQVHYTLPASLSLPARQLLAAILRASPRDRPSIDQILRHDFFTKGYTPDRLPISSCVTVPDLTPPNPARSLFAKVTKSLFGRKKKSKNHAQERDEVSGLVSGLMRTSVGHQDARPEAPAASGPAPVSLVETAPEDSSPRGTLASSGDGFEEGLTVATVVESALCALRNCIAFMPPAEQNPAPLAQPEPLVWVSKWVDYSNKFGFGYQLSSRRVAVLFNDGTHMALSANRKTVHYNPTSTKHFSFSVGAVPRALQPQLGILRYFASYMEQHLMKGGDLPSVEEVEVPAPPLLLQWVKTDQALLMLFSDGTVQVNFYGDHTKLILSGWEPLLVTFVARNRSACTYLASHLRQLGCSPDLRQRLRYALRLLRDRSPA
Sequence of Tyrosine-protein kinase ABL1 (Homo sapiens) (P00519 whole entry): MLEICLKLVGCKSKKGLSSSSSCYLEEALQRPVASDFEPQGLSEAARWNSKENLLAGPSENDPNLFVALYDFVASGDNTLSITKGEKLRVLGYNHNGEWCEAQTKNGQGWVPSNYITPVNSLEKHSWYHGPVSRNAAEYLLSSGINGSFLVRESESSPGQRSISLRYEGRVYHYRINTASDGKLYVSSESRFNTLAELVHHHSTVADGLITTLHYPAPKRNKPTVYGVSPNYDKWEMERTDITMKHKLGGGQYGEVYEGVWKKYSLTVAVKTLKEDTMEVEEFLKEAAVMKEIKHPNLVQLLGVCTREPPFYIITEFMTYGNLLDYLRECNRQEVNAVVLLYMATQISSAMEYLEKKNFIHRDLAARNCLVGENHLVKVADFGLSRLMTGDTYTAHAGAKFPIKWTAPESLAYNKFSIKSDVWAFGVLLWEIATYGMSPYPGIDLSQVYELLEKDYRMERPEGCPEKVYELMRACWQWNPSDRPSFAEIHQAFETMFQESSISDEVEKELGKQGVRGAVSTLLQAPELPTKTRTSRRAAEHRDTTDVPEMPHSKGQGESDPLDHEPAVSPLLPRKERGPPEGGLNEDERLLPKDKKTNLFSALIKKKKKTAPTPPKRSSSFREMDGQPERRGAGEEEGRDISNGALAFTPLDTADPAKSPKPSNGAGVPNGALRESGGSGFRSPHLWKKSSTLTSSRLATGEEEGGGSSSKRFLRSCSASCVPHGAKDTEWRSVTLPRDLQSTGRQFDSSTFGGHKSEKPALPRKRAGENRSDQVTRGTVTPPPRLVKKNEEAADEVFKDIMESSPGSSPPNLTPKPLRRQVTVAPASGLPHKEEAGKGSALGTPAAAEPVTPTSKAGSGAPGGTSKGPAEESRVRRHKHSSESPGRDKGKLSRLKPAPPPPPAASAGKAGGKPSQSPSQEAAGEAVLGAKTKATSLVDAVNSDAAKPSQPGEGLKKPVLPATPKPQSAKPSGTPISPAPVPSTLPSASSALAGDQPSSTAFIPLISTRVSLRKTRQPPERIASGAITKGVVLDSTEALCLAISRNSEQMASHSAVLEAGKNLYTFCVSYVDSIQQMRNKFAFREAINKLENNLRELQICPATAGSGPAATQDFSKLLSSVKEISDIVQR
Sequence of Serine/threonine-protein kinase pim-1 (Homo sapiens) (P11309 whole entry, looked up): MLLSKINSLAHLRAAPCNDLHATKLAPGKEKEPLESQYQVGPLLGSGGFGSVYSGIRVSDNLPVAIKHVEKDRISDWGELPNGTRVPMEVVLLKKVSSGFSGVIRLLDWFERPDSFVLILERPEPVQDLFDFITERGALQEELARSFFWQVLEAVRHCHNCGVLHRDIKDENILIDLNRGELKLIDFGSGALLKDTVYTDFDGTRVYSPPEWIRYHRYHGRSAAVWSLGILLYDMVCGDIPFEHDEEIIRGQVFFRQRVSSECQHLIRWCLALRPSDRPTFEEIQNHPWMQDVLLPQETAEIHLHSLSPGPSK
Sequence of Serine/threonine-protein kinase Nek11 (Homo sapiens) (Q8NG66 whole entry): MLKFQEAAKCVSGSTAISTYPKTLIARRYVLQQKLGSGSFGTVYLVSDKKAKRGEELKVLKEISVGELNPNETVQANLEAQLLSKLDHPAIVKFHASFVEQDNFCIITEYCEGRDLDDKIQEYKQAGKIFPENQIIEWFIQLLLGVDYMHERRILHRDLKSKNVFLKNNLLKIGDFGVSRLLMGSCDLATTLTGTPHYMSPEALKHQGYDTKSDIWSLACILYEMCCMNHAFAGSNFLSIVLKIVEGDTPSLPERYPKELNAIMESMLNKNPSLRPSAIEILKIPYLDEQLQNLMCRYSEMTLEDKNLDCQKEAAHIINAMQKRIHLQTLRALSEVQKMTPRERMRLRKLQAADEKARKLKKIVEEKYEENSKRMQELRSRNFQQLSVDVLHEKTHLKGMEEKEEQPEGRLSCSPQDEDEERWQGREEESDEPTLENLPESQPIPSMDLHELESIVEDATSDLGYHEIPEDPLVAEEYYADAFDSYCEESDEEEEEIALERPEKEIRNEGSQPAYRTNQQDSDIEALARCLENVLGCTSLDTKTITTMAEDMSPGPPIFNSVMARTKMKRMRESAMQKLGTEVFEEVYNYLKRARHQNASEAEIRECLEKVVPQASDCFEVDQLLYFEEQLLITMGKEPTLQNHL

## O=S(=O)(N[C@@H](CO)Cc1c[nH]c2ccccc12)c1ccc(-c2ccnc3[nH]ccc23)cc1
[1]
  Activity: > 75%
[2]
  Activity: > 75%
[3]
  Papp A→B: 3.4 ×10⁻⁶ cm/s
Homo sapiens [4]
  Activity: > 75%
[5]
  Activity: > 75%
[6]
  Activity: > 75%
[7]
  recovery: 45%
[8]
  Activity: > 75%
[9]
  Activity: < 75%
[10]
  Activity: Toxic
[11]
  Activity: > 75%
Homo sapiens [12]
  Activity: > 75%
Homo sapiens [13]
  Activity: > 75%
[14]
  Activity: > 75%
[15]
  Activity: > 75%
[16]
  Activity: > 75%
[17]
  Activity: > 75%
